Our source for the IC50, Activity and NO production (% of LPS control) values is ChEMBL document CHEMBL1154236, “Monoterpenes from Paeonia albiflora and their inhibitory activity on nitric oxide production by lipopolysaccharide-activated microglia” (J Nat Prod, 2009).

The test system of data set [1] is N9. Kind of data set: Antiinflammatory activity against mouse N9 cells assessed as inhibition of LPS-induced nitric oxide production after 48 hrs by Griess reaction relative to control. It is filed as functional, cell-based. To be noted: Homo sapiens, N9, 48 h. Summed up:
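Murine N9 microglia (IMDM, 5% heat-inactivated FBS, 2 mM L-glutamine, 5 × 10^-5 M 2-mercaptoethanol), 1 × 10^5 cells/well, precultured 24 h at 37 °C, 5% CO2. Then LPS 1 µg/mL plus compound (DMSO stock diluted in PBS pH 7.4, DMSO ≤0.1%) for 48 h. Supernatant nitrite read by Griess reagent, 15 min room temperature, A540. Expressed as % of LPS-only response. IC50 from linear/nonlinear regression, n = 3. Curcumin positive control.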

The test system of data set [2] is N9. Put plainly: Cytotoxicity against LPS-stimulated mouse N9 cells at 1 to 30 uM after 48 hrs by MTT assay. It is filed as cell-based. To be noted: n9, 48 h. The method, boiled down:
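N9 microglia seeded at 5 × 10^4 cells/well and exposed to compounds with LPS (1 µg/mL) for 48 h. MTT 0.25 mg/mL then added for 3 h at 37 °C. Formazan dissolved in DMSO and absorbance read at 490 nm.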
A general note: Tetrazolium dyes change colour on reduction, which living cells bring about.

For data set [3], the system named is N9. Put plainly: Antiinflammatory activity against mouse N9 cells assessed as LPS-induced nitric oxide production at 1 uM after 48 hrs by Griess reaction relative to control. To be noted: N9, 48 h. A general note: The Griess reaction detects nitrite, a stable product of nitric oxide.
The test system of data set [4] is N9. Put plainly: Antiinflammatory activity against mouse N9 cells assessed as LPS-induced nitric oxide production at 3 uM after 48 hrs by Griess reaction relative to control. As to conditions: N9, 48 h.
For data set [5], the system named is N9. Kind of data set: Antiinflammatory activity against mouse N9 cells assessed as LPS-induced nitric oxide production at 10 uM after 48 hrs by Griess reaction relative to control. To be noted: N9, 48 h.
The test system of data set [6] is N9. Put plainly: Antiinflammatory activity against mouse N9 cells assessed as LPS-induced nitric oxide production at 30 uM after 48 hrs by Griess reaction relative to control. As to conditions: N9, 48 h.
In data set [7] the test system is N9. Put plainly: Antiinflammatory activity against mouse N9 cells assessed as inhibition of LPS-induced nitric oxide production after 48 hrs by Griess reaction relative to control. As to conditions: N9, 48 h.

Each structure is given as a SMILES string.

With `COC1O[C@@]2(C)CC(=O)[C@@H]3C[C@]2(O[C@@H]2O[C@H](CO)[C@@H](O)[C@H](O)[C@H]2O)[C@@]13COC(=O)c1ccccc1` (stereo partly specified), the IC50 – broadly, the concentration that inhibits the measured activity by half – with N9 [1] was above 100 µM.

With `C[C@@]12C[C@@]3(O)O[C@@H](O1)[C@]1(COC(=O)c4ccccc4)[C@@H]3C[C@]12O[C@@H]1O[C@H](COC(=O)c2ccccc2)[C@@H](O)[C@H](O)[C@H]1O` [BENZOYLPAEONIFLORIN], in the data set with N9 [2], the Activity entry is “Toxic”. Also, the NO production (% of LPS control) at 1 µM in the data set with N9 [3] was found to be 86.3%. Also, in the data set on N9 [4], the NO production (% of LPS control) at 3 µM turned out to be 81.4%. For the same compound, in the data set on N9 [5], the NO production (% of LPS control) at 10 µM was 79.5%. In the data set on N9 [6], the NO production (% of LPS control) at 30 µM was found to be 68.6%.

Regarding `C[C@@]12C[C@@]3(O)O[C@@H](O1)[C@]1(COC(=O)c4ccccc4)[C@@H]3C[C@]12O[C@@H]1O[C@H](COC(=O)c2cc(O)c(O)c(O)c2)[C@@H](O)[C@H](O)[C@H]1O` [GALLOYLPAEONIFLORIN], the Activity entry with N9 [2] is “Toxic”. Further, the NO production (% of LPS control) at 1 µM with N9 [3] worked out at 82.1%. For the same compound, the NO production (% of LPS control) at 3 µM with N9 [4] was found to be 84.4%. Besides, the NO production (% of LPS control) at 10 µM with N9 [5] amounted to 62.1%. Besides, the NO production (% of LPS control) at 30 µM in the data set with N9 [6] was determined as 69.5%.

Take `CO[C@H]1O[C@@]2(C)CC(=O)[C@H]3C[C@]2(O[C@@H]2O[C@H](CO[C@H]4O[C@@]5(C)CC(=O)[C@H]6C[C@]5(O[C@@H]5O[C@H](CO)[C@@H](O)[C@H](O)[C@H]5O)[C@]46COC(=O)c4ccccc4)[C@@H](O)[C@H](O)[C@H]2O)[C@]13COC(=O)c1ccccc1` [PAEONIDANIN D]: the Activity entry in the data set on N9 [2] is listed as “Toxic”. Besides, in the data set with N9 [3], the NO production (% of LPS control) at 1 µM turned out to be 112%. Also, the NO production (% of LPS control) at 3 µM with N9 [4] came out at 96.6%. The NO production (% of LPS control) at 10 µM in the data set on N9 [5] was 83.5%. Moreover, in the data set with N9 [6], the NO production (% of LPS control) at 30 µM amounted to 77.1%.

With `C[C@]12CC(=O)[C@H]3C[C@]1(O[C@@H]1O[C@H](CO)[C@@H](O)[C@H](O)[C@H]1O)[C@]3(COC(=O)c1ccccc1)[C@@H](OC[C@H]1O[C@@H](O[C@@]34C[C@H]5[C@@]3(COC(=O)c3ccccc3)[C@H]3O[C@]5(O)C[C@]4(C)O3)[C@H](O)[C@@H](O)[C@@H]1O)O2` [PAEONIDANIN E], the NO production (% of LPS control) at 1 µM in the data set with N9 [3] came out at 102%. Also, in the data set with N9 [4], the NO production (% of LPS control) at 3 µM is 102%. Moreover, the NO production (% of LPS control) at 10 µM in the data set on N9 [5] was determined as 88.8%. For the same compound, the NO production (% of LPS control) at 30 µM with N9 [6] was 69.2%. Also, in the data set on N9 [7], the IC50 stood at 64.7 µM.

Regarding `C[C@@]12CC(=O)[C@H]3C[C@]1(O)O[C@H](O2)[C@@H]3COC(=O)c1ccccc1` [PAEONIFLORIGENONE], the Activity result in the data set on N9 [2] is listed as “Toxic”. Moreover, the NO production (% of LPS control) at 1 µM in the data set on N9 [3] stood at 92.6%. The NO production (% of LPS control) at 3 µM in the data set with N9 [4] came to 71.9%. Also, the NO production (% of LPS control) at 10 µM with N9 [5] was determined as 24.5%. Also, in the data set with N9 [6], the NO production (% of LPS control) at 30 µM amounted to 26.7%.

Consider `C[C@@]12C[C@@]3(O)O[C@@H](O1)[C@]1(COC(=O)c4ccccc4)[C@H]3C[C@@]12O[C@@H]1O[C@H](CO)[C@@H](O)[C@H](O)[C@H]1O` [PAEONIFLORIN], for which, in the data set on N9 [3], the NO production (% of LPS control) at 1 µM amounted to 100%. In addition, the NO production (% of LPS control) at 3 µM with N9 [4] was determined as 87.8%. The NO production (% of LPS control) at 10 µM in the data set on N9 [5] was determined as 79.5%. Also, the NO production (% of LPS control) at 30 µM in the data set with N9 [6] is 66.7%. In addition, the IC50 in the data set with N9 [7] was 27.8 µM.

As to `C[C@@H]1CC(=O)[C@H]2C[C@]1(O)[C@]2(C)COC(=O)c1cc(O)c(O)c(O)c1` [PAEONIFLORONE], the NO production (% of LPS control) at 1 µM with N9 [3] was 91.3%. In addition, the NO production (% of LPS control) at 3 µM with N9 [4] came out at 83.8%. In addition, the NO production (% of LPS control) at 10 µM in the data set on N9 [5] came out at 67.5%. Besides, the NO production (% of LPS control) at 30 µM in the data set on N9 [6] was 64.1%. For the same compound, in the data set on N9 [7], the 50% inhibitory concentration (IC50) stood at 61.8 µM.

As for `C[C@]12C[C@@H](O)[C@H]3C[C@]1(O[C@@H]1O[C@H](COC(=O)c4ccccc4)[C@@H](O)[C@H](O)[C@H]1O)[C@]3(COC(=O)c1ccccc1)C(=O)O2` [PAEONIVAYIN], in the data set on N9 [3], the NO production (% of LPS control) at 1 µM is 86.7%. Moreover, in the data set with N9 [4], the NO production (% of LPS control) at 3 µM turned out to be 88.3%. The NO production (% of LPS control) at 10 µM in the data set with N9 [5] came out at 82%. The NO production (% of LPS control) at 30 µM with N9 [6] was determined as 82.6%. Besides, in the data set with N9 [7], the IC50 is above 100 µM.
